Source: PubChem (several laboratories)
SUMO HTRF inh = inhibitors of in vitro SUMOylation cascade, primary screen, biochemical, HTRF, uHTS; 290,000 tested, 0.36% active; SUMO-conjugating enzyme UBC9 (Homo sapiens), P63279; HTRF SUMOylation assay, SAE1/SAE2 + UBC9; inhibition, % at 35 µM; in the data active means inhibition above about 50%, passing the limit was not always enough
Target sequence (P63279 whole entry, looked up): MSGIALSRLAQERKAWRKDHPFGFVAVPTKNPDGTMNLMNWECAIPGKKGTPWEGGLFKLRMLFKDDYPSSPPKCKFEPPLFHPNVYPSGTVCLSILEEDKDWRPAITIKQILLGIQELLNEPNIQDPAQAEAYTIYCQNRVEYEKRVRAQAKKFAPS
PAD4 inh = human PAD4 inhibitors, primary screen, biochemical, fluorescence polarization, 1536-well format; Protein-arginine deiminase type-4 (Homo sapiens), Q9UM07; recombinant PAD4, RCA probe fluorescence polarization; inhibition, % at 6.36 µM; 330,000 tested, 0.41% active;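 active means percent inhibition above a cutoff equal to the mean of all tested compounds plus 3 SD, cut at about 15% in these data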;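 further: 0% = PAD4 with RCA probe and DMSO and 100% = probe without PAD4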
Target sequence (Q9UM07 whole entry, looked up): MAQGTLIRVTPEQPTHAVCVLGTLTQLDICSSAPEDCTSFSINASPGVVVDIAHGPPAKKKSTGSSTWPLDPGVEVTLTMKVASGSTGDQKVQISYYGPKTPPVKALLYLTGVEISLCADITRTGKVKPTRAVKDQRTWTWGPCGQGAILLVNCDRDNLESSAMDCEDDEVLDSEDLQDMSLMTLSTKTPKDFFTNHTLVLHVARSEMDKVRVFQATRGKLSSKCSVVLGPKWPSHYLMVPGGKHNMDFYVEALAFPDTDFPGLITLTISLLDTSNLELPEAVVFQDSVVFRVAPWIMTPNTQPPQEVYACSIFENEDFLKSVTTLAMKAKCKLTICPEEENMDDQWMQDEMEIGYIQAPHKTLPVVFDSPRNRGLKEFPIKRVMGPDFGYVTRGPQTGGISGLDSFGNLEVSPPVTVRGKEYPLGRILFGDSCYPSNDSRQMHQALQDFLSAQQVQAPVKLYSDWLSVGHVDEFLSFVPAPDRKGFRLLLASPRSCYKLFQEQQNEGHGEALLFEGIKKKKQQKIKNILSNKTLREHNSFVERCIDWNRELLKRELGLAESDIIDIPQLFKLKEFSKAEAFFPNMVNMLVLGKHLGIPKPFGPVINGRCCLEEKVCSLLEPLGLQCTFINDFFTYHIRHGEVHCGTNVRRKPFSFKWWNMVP
UBC13 polyUb = UBC13 polyubiquitin chain formation inhibitors, primary screen, biochemical, TR-FRET, uHTS; Ubiquitin-conjugating enzyme E2 N (Homo sapiens), P61088; inhibition, % at 20 µM; 330,000 tested, 0.47% active; AID 485273, 2010; in the data active means inhibition above about 45%, passing the limit was not always enough
Rin1-Abl PPI inh = inhibitors of Rin1-Abl protein binding, primary screen, biochemical, TR-FRET; Tyrosine-protein kinase ABL1 (Homo sapiens) + Ras and Rab interactor 1 (Homo sapiens), …; inhibition, % at 7.35 µM; 360,000 tested, 0.4% active; in the data active means inhibition above about 5%, passing the limit was not always enough
Apaf1 inhib = inhibitors of human Apaf-1 apoptosome, primary screen, biochemical, DEVD-Rh110 fluorescence, uHTS. Apoptotic protease-activating factor 1 (Homo sapiens), O14727. reconstituted apoptosome caspase-3 activity. inhibition, % at 20 µM. 330,000 tested, 0.71% active. AID 489030, 2010; active means inhibition of at least 40% at 20 µM;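 further: plate controls were DMSO wells for no effect and DEVD-CHO caspase inhibitor wells for full effect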
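Material: biochemical Apaf-1 apoptosome reconstitution. Medium: Hepes buffer, pH 7.5. Also added: cytochrome c activation, bis-DEVD rhodamine 110 substrate. Timing: 30 min compound preincubation, 50 min activation, room temperature. Measured by: rhodamine 110 fluorescence at Ex 480/Em 540 nm.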
GSTO1 counter = inhibitors of recombinant GSTO1, primary screen, counter-screen for RBBP9 inhibitor project, biochemical, fluorescence polarization; Glutathione S-transferase omega-1 (Homo sapiens), P78417; activity-based probe fluorescence polarization; inhibition, % at 5.96 µM; 300,000 tested, 1.1% active; AID 1974, 2009;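 active means inhibition above the campaign mean inhibition plus 3 SD, cut at about 35% in these data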;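 further: 0% = GSTO1-1 with DMSO and 100% = wells lacking GSTO1-1 enzyme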
GSTO1 inh conf = GSTO1 inhibitor hit confirmation, counter-screen for RBBP9 inhibitor project, biochemical, fluorescence polarization, triplicate. shares compounds with GSTO1 counter. recombinant GSTO1, probe fluorescence polarization. 2,400 tested, 54% active. inhibition, % at 5.96 µM;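 active means inhibition above the primary screen's cutoff, its mean inhibition plus 3 SD, cut at about 35% in these data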;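 further: loss of polarization as inhibitors block binding of rhodamine sulfonate ester activity probe; 0% = GSTO1 with DMSO and 100% = wells lacking GSTO1 enzyme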
GSTO1 recomb ABPP = inhibitors of purified human GSTO1, late-stage follow-up, biochemical, gel ABPP, SE-Rh probe, percent inhibition. 130 tested, 30% active. shares compounds with GSTO1 counter. AID 463110, 2010. recombinant GSTO1, gel ABPP SE-Rh probe fluorescence. inhibition, % at 1 µM;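 active means inhibition of the enzyme GSTO1 above about 75%, limit read from the data; inactive means inhibition below that limit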
Starred values were filed as active, the others as inactive; nt = no result shown. This is a sample that favours compounds with a hit; in the whole collection about 2.2% have one here.

SMILES | SUMO HTRF inh | PAD4 inh | UBC13 polyUb | Rin1-Abl PPI inh | Apaf1 inhib | GSTO1 counter | GSTO1 inh conf | others
CCOc1ccccc1NC(=O)c1cc(S(=O)(=O)NCc2ccco2)ccc1F | nt | -9.0 | 42.4 | 0.2 | 19.1 | 35.3* | nt
COc1ccccc1NS(=O)(=O)c1cc(C(=O)N2CCN(C/C=C/c3ccccc3)CC2)ccc1C | -9.6 | -3.9 | 15.6 | -0.7 | 34.2 | -5.8 | nt
O=c1c(=Nc2ccccc2O)c(=O)c2ccccc12 | 91.4 | -17.3 | -29.2 | 6.0 | 33.8 | 68.5* | 24.6
Cc1[nH][nH]c(=O)c1C(c1ccc(Br)cc1)c1c(C)[nH][nH]c1=O | 7.8 | -12.3 | -15.8 | 0.7 | 11.9 | 15.6 | nt
CC(CCc1ccccc1)NC(=O)COC(=O)C1CCC(C(C)(C)C)CC1 (centres undefined) | -37.3 | 1.2 | -12.2 | -1.6 | 31.2 | 41.7* | 31.2
CCN(CC)c1ncnc2c1ncn2[C@H]1CN(Cc2ccc(F)cc2)C[C@@H](CO)O1 | nt | nt | nt | 0.4 | nt | nt | nt
C=CCNC(=S)Nc1cccc2ccccc12 | -7.8 | 2.1 | 6.1 | 1.7 | -31.6 | 5.6 | nt
CCc1ccc(OCC(=O)NNC(=S)NC(=O)C2CCCCC2)c(Br)c1 | -5.3 | 4.8 | -20.0 | 0.9 | 20.6 | -2.5 | nt
CCN(CCCNS(=O)(=O)c1ccc2c(c1)oc(=O)n2C)c1cccc(C)c1 | 1.1 | 1.5 | 14.0 | 1.2 | 6.3 | 38.2* | 36.2*
COc1cc(/C=N/N=C2/C(=O)Nc3ccccc32)ccc1O | 2.6 | -5.2 | -135.9 | -3.4 | -445.1 | 13.1 | nt
O=[N+]([O-])c1cc(CN2CCN(c3ccccc3)CC2)c(O)c2ncccc12 | -47.9 | -10.1 | -42.6 | 8.8 | 32.4 | -1.6 | nt
COc1ccc(C2C(C(=O)/C=C/c3ccco3)=C(O)C(=O)N2CCN2CCOCC2)cc1 (centres undefined) | 13.2 | -3.3 | -8.5 | -3.3 | -3.2 | 12.5 | nt
CC(c1ccccc1)n1ccnc1CO (centres undefined) | nt | nt | nt | 4.4 | nt | nt | nt
Cc1cccc(NC(=O)[C@H](NC(=O)[C@@H]2Cc3ccccc3CN2)c2ccccc2)c1 | -6.6 | 0.1 | -3.3 | 2.2 | 20.4 | -2.4 | nt
Cc1cc(C)cc(-n2c(C)cc(C(=O)CSc3nnnn3C)c2C)c1 | -8.7 | -7.7 | 3.2 | 1.2 | 9.7 | 48.6* | 43.1*
CC(=O)Nc1ccc(NS(=O)(=O)c2ccccc2)c2ccccc12 | -3.7 | -5.1 | -2.1 | 2.6 | 4.0 | 3.7 | nt
COc1ccc(C(=O)n2cnc3ccccc32)cc1[N+](=O)[O-] | 15.6 | -0.2 | 0.8 | 0.1 | -0.5 | 3.5 | nt
C[C@]12CC[C@H](O)CC1=C[C@H](O)C1C2CC[C@@]2(C)C1CC[C@@]2(O)C#Cc1ccc(CN)cc1 (some centres undefined) | nt | nt | nt | 10.0 | nt | nt | nt
N#Cc1ccc(S(=O)(=O)NC2CCCCNC2=O)cc1 (centres undefined) | -6.0 | -3.0 | -1.0 | 4.1 | -0.5 | -2.1 | nt
S=C(NCCc1c[nH]c2ccccc12)NC1CCCCC1 | 13.1 | -5.5 | 15.7 | 2.2 | 8.9 | 51.0* | 4.6
Cc1ccc(Cc2c(-c3ccc(C)cc3)nc3c(Cl)cc(C(F)(F)F)cn23)cc1 | nt | nt | nt | 4.3 | nt | nt | nt
CN1c2ccccc2C(C)(C)C12CC(CCl)=NO2 (centres undefined) | 25.3 | -11.1 | -9.0 | -2.9 | 6.3 | 46.1* | 96.3* | GSTO1 recomb ABPP=64.0
CC(CCc1ccccc1)NC(=O)COC(=O)c1cc(NS(=O)(=O)c2ccc(Cl)c([N+](=O)[O-])c2)ccc1O (centres undefined) | -6.6 | -4.2 | -17.8 | -2.2 | 15.8 | 43.0* | 48.8*
O=C1CC(c2ccccc2)CC(O)=C1C=Nc1ccc(O)cc1 (centres undefined) | 3.1 | -1.1 | -1.0 | 1.8 | 23.7 | 56.4* | 5.7
O=C(COC(=O)c1ccc([N+](=O)[O-])s1)NCc1ccc(F)cc1 | 5.4 | 3.7 | -0.4 | -0.5 | 34.1 | 42.8* | 16.3
SMILES | SUMO HTRF inh | PAD4 inh | UBC13 polyUb | Rin1-Abl PPI inh | Apaf1 inhib | GSTO1 counter | GSTO1 inh conf | others
O=C(NCCc1ccccc1)C1Cc2c(-c3ccccc3)ccnc2O1 (centres undefined) | nt | nt | nt | 3.5 | nt | nt | nt
COc1ccccc1Oc1c(C)oc2c(CN3CCN(CCO)CC3)c(O)ccc2c1=O | 49.8 | 90.3* | 5.4 | nt | 9.0 | 67.4* | 8.3
O=C(NNC(=O)c1ccccc1O)c1ccc(NS(=O)(=O)c2ccc(F)cc2)cc1 | nt | -1.9 | -1.2 | -0.9 | 2.7 | 47.5* | -0.7
Cc1ccc(S(=O)(=O)Nc2ccc3c(c2)OCCO3)c(C)c1NS(C)(=O)=O | 0.3 | -3.3 | 5.3 | -3.2 | -11.6 | 6.4 | nt
Cc1nc2ccccc2c(=O)n1/N=C/c1ccccc1OC(F)F | 0.8 | 1.7 | 4.3 | -0.9 | 3.5 | 0.5 | nt
C[C@@H]1CN([C@@H](C)CO)C(=O)CCCn2cc(nn2)CO[C@H]1CN(C)C(=O)c1ccc2ccn(C)c2c1 | nt | nt | nt | 1.7 | nt | nt | nt
O=[N+]([O-])c1ccccc1C1Nc2cccc3cccc(c23)N1 | 12.8 | -8.5 | -35.4 | 3.6 | 22.2 | 48.6* | 15.0
CC(C)OC(=O)N(C)C[C@@H]1OCc2cnnn2CCCC(=O)N([C@H](C)CO)C[C@H]1C | nt | nt | nt | 3.1 | nt | nt | nt
CC(C)Nc1ncnc2c1ncn2[C@H]1CN(Cc2ccc3c(c2)OCO3)C[C@@H](CO)O1 | nt | nt | nt | -2.8 | nt | nt | nt
O=C(O)c1ccc(NC(=S)NC(=O)c2cccc(COc3ccccc3)c2)cc1 | 27.1 | 6.6 | -26.1 | -0.7 | 12.2 | -5.7 | nt
COc1ccccc1NC(=O)Cc1nc(CCl)cs1 | 0.7 | -1.1 | 11.2 | 0.8 | 1.9 | 67.6* | 94.6* | GSTO1 recomb ABPP=49.0
COc1ccc(-c2c(C#Cc3ccsc3)c3cc(-c4ccc(OC)c(F)c4)ccc3n2C)cc1 | nt | -6.7 | -13.4 | -2.3 | -6.0 | nt | nt
Cc1cc(C)c(S(=O)(=O)Nc2cc(SCC(=O)O)c(O)c3ccccc23)cc1C | 72.3 | 49.3* | nt | nt | nt | 89.6* | 5.0
CC(=O)O[C@@H]1[C@@H](O)[C@@H](O)[C@H](Oc2c(-c3ccc(O)cc3)oc3c(CC=C(C)C)c(O)cc(O)c3c2=O)O[C@H]1C | nt | -6.9 | 46.5* | nt | 26.1 | 7.1 | nt
NC(=O)c1ccccc1NC(=O)COc1ccc2c(c1)OCO2 | -1.1 | -1.2 | 10.0 | 1.6 | 0.0 | 6.6 | nt
CCCC(=O)Nc1ccc(C(=O)NNC(=S)NC(=O)c2ccc(Br)o2)cc1 | -56.2 | -0.1 | 5.3 | 0.5 | 9.3 | 43.7* | 12.6
COc1ccc2nc(NC(=O)c3ccc(F)cc3)sc2c1 | 22.6 | 2.4 | 27.6 | -0.1 | -2.9 | -7.1 | nt
CC12CCC(C(=O)N(CCCCN3CCN(Cc4ccccc4)CC3)C1=O)C2(C)C (centres undefined) | -2.0 | 2.6 | 3.3 | -3.3 | -12.4 | 4.9 | nt
O=C(CSc1nnc(-c2ccco2)c(-c2ccco2)n1)Nc1ccccc1 | 13.8 | -4.6 | -6.8 | 0.2 | 31.9 | 42.0* | 29.9
